Assay [1] relates to NCI-H460. The experiment in a line: Cytotoxicity against human NCI-H460 cells assessed as cell viability at 25 nM after 48 hrs by MTT assay. Type of assay: functional. To be noted: NCI-H460, 48 h, read-out: Activity. Summed up: (§1)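 Viability of NCI-H460 cells was measured by MTT (mitochondrial enzymatic activity) after 48 h exposure, within a dose series spanning 1 nM–10 μM. N = 9, analysed by two-way ANOVA.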

Assay [2] concerns NCI-H460. The experiment in a line: Cytotoxicity against human NCI-H460 cells assessed as cell death in serum free medium at 250 nM after 12 hrs by Hoechst 33342/propidium iodide staining based fluorescence microscopy. It counts as functional. Summed up: (§2)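 NCI-H460 human lung cancer cells exposed 12 h to 10 nM–10 μM drug, including a 50 nM single-concentration test. Nuclei were stained with Hoechst 33342 and necrotic cells with propidium iodide. Apoptotic cells were scored by condensed or fragmented blue nuclei and necrotic cells by red PI staining. Total cell death (apoptosis plus necrosis) was recorded; N = 6.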

The subject of assay [3] is NCI-H460. The experiment in a line: Cytotoxicity against human NCI-H460 cells assessed as cell death in serum free medium at 10000 nM after 12 hrs by Hoechst 33342/propidium iodide staining based fluorescence microscopy. Type of assay: functional. Summed up:
as §2

The subject of assay [4] is NCI-H460. The experiment in a line: Cytotoxicity against human NCI-H460 cells assessed as cell viability at 50 nM after 48 hrs by MTT assay. Type of assay: functional. The conditions noted are these: NCI-H460, 48 h, read-out: Activity. Summed up: as §1
The subject of assay [5] is NCI-H460. The experiment in a line: Cytotoxicity against human NCI-H460 cells assessed as cell death in serum free medium at 50 nM after 12 hrs by Hoechst 33342/propidium iodide staining based fluorescence microscopy. Type of assay: functional. Summed up: as §2
The test system of assay [6] is NCI-H460. The experiment in a line: Cytotoxicity against human NCI-H460 cells assessed as cell death in serum free medium at 500 nM after 12 hrs by Hoechst 33342/propidium iodide staining based fluorescence microscopy. Type of assay: functional. Summed up: as §2
Assay [7] relates to NCI-H460. The experiment in a line: Induction of apoptosis in human NCI-H460 cells in serum free medium at 50 nM after 12 hrs by Hoechst 33342/propidium iodide staining based fluorescence microscopy. Type of assay: functional. Put shortly: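 NCI-H460 cells exposed to a single 50 nM concentration for 12 h. Cells stained with Hoechst 33342 and propidium iodide. Blue cells with condensed or fragmented nuclei were scored as apoptotic and red, ruptured cells as necrotic. Result given as % apoptotic cell death; N = 6, one-way ANOVA.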

For assay [8], the system named is NCI-H460. The experiment in a line: Growth inhibition of human NCI-H460 cells after 48 hrs by MTT assay. It counts as functional. Put shortly: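 NCI-H460 viability measured by MTT (mitochondrial enzymatic activity) after 48 h exposure at 1 nM to 10 μM. GI50 derived from dose-response curves, with N = 9 and two-way ANOVA. Values are the mean of three independent experiments with duplicate determinations.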

Assay [9] has as its system NCI-H460. The experiment in a line: Cytotoxicity against human NCI-H460 cells assessed as cell viability after 48 hrs by MTT assay. It counts as functional. The conditions noted are these: NCI-H460, 48 h. Summed up:
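NCI-H460 cells were exposed to drug for 48 h, and viability was read by MTT as mitochondrial enzymatic activity. GI50 was derived from dose-response curves (1 nM–10 μM). Values are from three independent experiments with duplicate determinations, given with standard error of the mean.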

The subject of assay [10] is NCI-H460. The experiment in a line: Cytotoxicity against human NCI-H460 cells assessed as cell viability at 500 nM after 48 hrs by MTT assay. It counts as functional. The conditions noted are these: NCI-H460, 48 h, read-out: Activity. Put shortly:
as §1

Assay [11] has as its system NCI-H460. The experiment in a line: Cytotoxicity against human NCI-H460 cells assessed as cell viability at 1 nM after 48 hrs by MTT assay. It counts as functional. The conditions noted are these: NCI-H460, 48 h, read-out: Activity. Summed up:
as §1

Assay [12] relates to NCI-H460. The experiment in a line: Cytotoxicity against human NCI-H460 cells assessed as cell death in serum free medium at 10 nM after 12 hrs by Hoechst 33342/propidium iodide staining based fluorescence microscopy. Type of assay: functional. Put shortly: as §2
Assay [13] concerns NCI-H460. The experiment in a line: Cytotoxicity against human NCI-H460 cells assessed as cell viability at 1000 nM after 48 hrs by MTT assay. Type of assay: functional. The conditions noted are these: NCI-H460, 48 h, read-out: Activity. Put shortly: as §1
Assay [14] concerns NCI-H460. The experiment in a line: Induction of apoptosis in human NCI-H460 cells in serum free medium after 12 hrs by Hoechst 33342/propidium iodide staining based fluorescence microscopy. Type of assay: functional, cell-based. The conditions noted are these: for IC50: NCI-H460, 12 h. Put shortly: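 NCI-H460 cells treated for 12 h at 10 nM to 10 μM. Total cell death (apoptosis plus necrosis) scored by Hoechst 33342/propidium iodide staining, with N = 6 and two-way ANOVA. IC50 obtained by nonlinear regression. Table values are the mean of three independent experiments with duplicate determinations.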

Assay [15] has as its system NCI-H460. The experiment in a line: Cytotoxicity against human NCI-H460 cells assessed as cell death in serum free medium at 25 nM after 12 hrs by Hoechst 33342/propidium iodide staining based fluorescence microscopy. It counts as functional. Put shortly:
as §2

In assay [16] the test system is NCI-H460. The experiment in a line: Cytotoxicity against human NCI-H460 cells assessed as cell death in serum free medium at 100 nM after 12 hrs by Hoechst 33342/propidium iodide staining based fluorescence microscopy. Type of assay: functional. Put shortly:
as §2

Assay [17] has as its system NCI-H460. The experiment in a line: Cytotoxicity against human NCI-H460 cells assessed as cell death in serum free medium at 1000 nM after 12 hrs by Hoechst 33342/propidium iodide staining based fluorescence microscopy. It counts as functional. Summed up:
as §2

The subject of assay [18] is NCI-H460. The experiment in a line: Cytotoxicity against human NCI-H460 cells assessed as cell death in serum free medium at 75 nM after 12 hrs by Hoechst 33342/propidium iodide staining based fluorescence microscopy. Type of assay: functional. Summed up:
as §2

Assay [19] deals with NCI-H460. The experiment in a line: Cytotoxicity against human NCI-H460 cells assessed as cell viability at 10 nM after 48 hrs by MTT assay. Type of assay: functional. To be noted: NCI-H460, 48 h, read-out: Activity. Summed up: as §1
Assay [20] relates to NCI-H460. The experiment in a line: Cytotoxicity against human NCI-H460 cells assessed as cell viability at 100 nM after 48 hrs by MTT assay. It counts as functional. The conditions noted are these: NCI-H460, 48 h, read-out: Activity. Summed up:
as §1

Results on three molecules are retold here after ChEMBL document CHEMBL1817593, “C5'-Alkyl Substitution Effects on Digitoxigenin α-l-Glycoside Cancer Cytotoxicity” (ACS Med Chem Lett, 2011).

Take `CC[C@@H]1O[C@@H](O[C@H]2CC[C@@]3(C)[C@H](CC[C@@H]4[C@@H]3CC[C@]3(C)[C@@H](C5=CC(=O)OC5)CC[C@]43O)C2)CC[C@H]1O`: in assay [1], the viability at 0.025 µM was 9.23%. Besides, the Activity in [2] is listed as 87.87%; in [3] it was 100%; in assay [5], 22.56%; in [6] it was 99.58%; in assay [7], 18.75%; in [12], 13.46%. Further, the Activity entry was “Dose-dependent effect” in assay [14]; 19.43% in assay [15]; 69.05% in assay [16]; 100% in assay [17]; 39.69% in [18]. Also, the viability at 0.05 µM in [4] came to 8.21%. For the same molecule, the GI50 result in assay [8] is “Dose-dependent effect”; in assay [8] (NCI-H460, 48 h), 2 nM; in [9], 2.19 nM. Moreover, the viability at 0.5 µM in assay [10] is 5.41%. Further, the viability at 0.001 µM in assay [11] stood at 73.3%. In addition, in [13], the viability at 1 µM was 4.5%. The IC50 in assay [14] was 87.3 nM. For the same molecule, the viability at 0.01 µM in assay [19] turned out to be 20.6%. Besides, the viability at 0.1 µM in [20] stood at 6.81%.
For the molecule `CC[C@@H]1O[C@@H](O[C@H]2CC[C@@]3(C)[C@H](CC[C@@H]4[C@@H]3CC[C@]3(C)[C@@H](C5=CC(=O)OC5)CC[C@]43O)C2)[C@H](O)[C@H](O)[C@H]1O`, the viability at 0.025 µM in [1] amounted to 10.3%. The Activity in [2] came to 98.51%; in assay [3], 100%; in assay [5], 42.16%; in assay [6] it was 100%; in assay [7] it was 30.625%; in [12] it was 15.02%. The Activity entry in assay [14] is “Dose-dependent effect”; in [15], 24.93%; in [16] it was 80.15%; in [17], 100%; in assay [18] it was 71.83%. Moreover, the viability at 0.05 µM in assay [4] was 8.28%. Further, the 50% growth inhibitory concentration (GI50) entry in assay [8] was “Dose-dependent effect”; in assay [8] (NCI-H460, 48 h), 2 nM; in assay [9], 2.14 nM. The viability at 0.5 µM in assay [10] turned out to be 6.13%. Also, the viability at 0.001 µM in assay [11] stood at 73.2%. The viability at 1 µM in assay [13] amounted to 5.71%. In assay [14], the IC50 was 56.9 nM. Further, in assay [19], the viability at 0.01 µM amounted to 20%. For the same molecule, the viability at 0.1 µM in assay [20] came to 6.64%.
With `CC(C)C[C@@H]1O[C@@H](O[C@H]2CC[C@@]3(C)[C@H](CC[C@@H]4[C@@H]3CC[C@]3(C)[C@@H](C5=CC(=O)OC5)CC[C@]43O)C2)[C@H](O)[C@H](O)[C@H]1O`, the viability at 0.025 µM in assay [1] was 40.6%. Further, the Activity came to 68.62% in assay [2]; 100% in [3]; 17.66% in [5]; 100% in assay [6]; 9.9487% in assay [7]; 12.15% in assay [12]. In addition, the Activity result was “Dose-dependent effect” in assay [14]; 14.36% in assay [15]; 36.73% in [16]; 100% in assay [17]; 24.5% in [18]. For the same molecule, the viability at 0.05 µM in assay [4] is 26.1%. For the same molecule, the GI50 entry in assay [8] is “Dose-dependent effect”; in assay [8] (NCI-H460, 48 h), 13 nM; in assay [9], 13.4 nM. For the same molecule, the viability at 0.5 µM in assay [10] is 6.69%. The viability at 0.001 µM in [11] came to 82.4%. Further, in assay [13], the viability at 1 µM was found to be 5.9%. For the same molecule, the IC50 in assay [14] stood at 167 nM. Besides, in [19], the viability at 0.01 µM turned out to be 57.7%. Further, the viability at 0.1 µM in assay [20] came to 12.4%.
